Reference: ChEMBL document CHEMBL1138558, “Synthesis of some new 1,2,4-triazoles, their Mannich and Schiff bases and evaluation of their antimicrobial activities” (2009)
Calls of active or inactive are those of the source. The rule behind the calls is not given here.

How the values were obtained:
Format in all cases: functional
Candida tropicalis = assay: Antimicrobial activity against Candida tropicalis ATCC 13803 at 10 mg/mL after 18 hrs by agar-well diffusion method; conditions: for zone of inhibition at 10000 µg/mL: ATCC 13803, 18 h, read-out: IZ
Outline: (§1)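 Candida cultures were suspended in Mueller Hinton broth at about 10⁶ cfu/mL, flood-inoculated onto Sabouraud dextrose agar and dried. Test solution was loaded into 5-mm wells bored in the agar. Plates were incubated 18 h at 35 °C, and activity was scored as the inhibition zone around each well.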

Candida albicans = assay: Antimicrobial activity against Candida albicans ATCC 60193 at 10 mg/mL after 18 hrs by agar-well diffusion method; conditions: for zone of inhibition at 10000 µg/mL: ATCC 60193, 18 h, read-out: IZ; outline: as §1
[1] = system: Yersinia pseudotuberculosis; assay: Antimicrobial activity against Yersinia pseudotuberculosis ATCC 911 at 10 mg/mL after 18 hrs by agar-well diffusion method; conditions: for zone of inhibition at 10000 µg/mL: ATCC 911, 18 h, read-out: IZ
Outline: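 Bacteria suspended in Mueller Hinton broth at about 10⁶ cfu/mL, flood-inoculated onto Mueller Hinton agar and dried. Test substance placed into 5-mm wells bored with a sterile cork-borer. Incubation 18 h at 35 °C, then the inhibition zone around each well measured.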

Escherichia coli = assay: Antimicrobial activity against Escherichia coli ATCC 25922 at 10 mg/mL after 18 hrs by agar-well diffusion method; conditions: for zone of inhibition at 10000 µg/mL: ATCC 25922, 18 h, read-out: IZ
Outline: (§2)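 Agar-well diffusion: each bacterium suspended in Mueller Hinton broth at about 10⁶ cfu/mL, flood-inoculated onto Mueller Hinton agar and dried. 5-mm wells were cut with a sterile cork-borer and filled with the test solution. Plates were incubated 18 h at 35 °C. The read-out was the diameter of the inhibition zone.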

Pseudomonas aeruginosa = assay: Antimicrobial activity against Pseudomonas aeruginosa ATCC 27853 at 10 mg/mL after 18 hrs by agar-well diffusion method; conditions: for zone of inhibition at 10000 µg/mL: ATCC 27853, 18 h, read-out: IZ; outline: as §2
Staphylococcus aureus = assay: Antimicrobial activity against Staphylococcus aureus ATCC 25923 at 10 mg/mL after 18 hrs by agar-well diffusion method; conditions: for zone of inhibition at 10000 µg/mL: ATCC 25923, 18 h, read-out: IZ; outline: as §2
Enterococcus faecalis = assay: Antimicrobial activity against Enterococcus faecalis ATCC 29212 at 10 mg/mL after 18 hrs by agar-well diffusion method; conditions: for zone of inhibition at 10000 µg/mL: ATCC 29212, 18 h, read-out: IZ; outline: as §2
Bacillus cereus = assay: Antimicrobial activity against Bacillus cereus 702 Roma at 10 mg/mL after 18 hrs by agar-well diffusion method; conditions: for zone of inhibition at 10000 µg/mL: read-out: IZ; outline: as §2

O=C(CSc1nnc(-c2ccncc2)n1-c1ccccc1)N/N=C/c1cccnc1
inhibition zone (IZ) (Candida tropicalis): inactive | inhibition zone (IZ) (Candida albicans): inactive | zone of inhibition at 10000 µg/mL [1]: 7 mm | zone of inhibition at 10000 µg/mL (Escherichia coli): 8 mm | inhibition zone (IZ) (Pseudomonas aeruginosa): inactive | inhibition zone (IZ) (Staphylococcus aureus): inactive | inhibition zone (IZ) (Enterococcus faecalis): inactive | inhibition zone (IZ) (Bacillus cereus): inactive

Sc1nnc(-c2ccncc2)n1-c1ccccc1
inhibition zone (IZ) (Candida tropicalis): inactive | inhibition zone (IZ) (Candida albicans): inactive | inhibition zone (IZ) [1]: inactive | inhibition zone (IZ) (Escherichia coli): inactive | inhibition zone (IZ) (Pseudomonas aeruginosa): inactive | inhibition zone (IZ) (Staphylococcus aureus): inactive | inhibition zone (IZ) (Enterococcus faecalis): inactive | inhibition zone (IZ) (Bacillus cereus): inactive

O=C(CSc1nnc(-c2ccncc2)n1-c1ccccc1)N/N=C/c1ccccn1
inhibition zone (IZ) (Candida tropicalis): inactive | inhibition zone (IZ) (Candida albicans): inactive | zone of inhibition at 10000 µg/mL [1]: 30 mm | zone of inhibition at 10000 µg/mL (Escherichia coli): 42 mm | zone of inhibition at 10000 µg/mL (Pseudomonas aeruginosa): 40 mm | zone of inhibition at 10000 µg/mL (Staphylococcus aureus): 24 mm | zone of inhibition at 10000 µg/mL (Enterococcus faecalis): 20 mm | zone of inhibition at 10000 µg/mL (Bacillus cereus): 20 mm

CN1CCN(Cn2nc(-c3ccncc3)n(-c3ccccc3)c2=S)CC1
inhibition zone (IZ) (Candida tropicalis): inactive | inhibition zone (IZ) (Candida albicans): inactive | zone of inhibition at 10000 µg/mL [1]: 24 mm | zone of inhibition at 10000 µg/mL (Escherichia coli): 24 mm | zone of inhibition at 10000 µg/mL (Pseudomonas aeruginosa): 30 mm | zone of inhibition at 10000 µg/mL (Staphylococcus aureus): 24 mm | zone of inhibition at 10000 µg/mL (Enterococcus faecalis): 28 mm | zone of inhibition at 10000 µg/mL (Bacillus cereus): 23 mm

Cc1ccc(-n2c(S)nnc2CSc2nnc(-c3ccncc3)n2-c2ccccc2)cc1
inhibition zone (IZ) (Candida tropicalis): inactive | inhibition zone (IZ) (Candida albicans): inactive | inhibition zone (IZ) [1]: inactive | inhibition zone (IZ) (Escherichia coli): inactive | inhibition zone (IZ) (Pseudomonas aeruginosa): inactive | inhibition zone (IZ) (Staphylococcus aureus): inactive | zone of inhibition at 10000 µg/mL (Enterococcus faecalis): 15 mm | zone of inhibition at 10000 µg/mL (Bacillus cereus): 6 mm

Sc1nnc(CSc2nnc(-c3ccncc3)n2-c2ccccc2)o1
zone of inhibition at 10000 µg/mL (Candida tropicalis): 6 mm | zone of inhibition at 10000 µg/mL (Candida albicans): 6 mm | inhibition zone (IZ) [1]: inactive | inhibition zone (IZ) (Escherichia coli): inactive | inhibition zone (IZ) (Pseudomonas aeruginosa): inactive | zone of inhibition at 10000 µg/mL (Staphylococcus aureus): 8 mm | inhibition zone (IZ) (Enterococcus faecalis): inactive | zone of inhibition at 10000 µg/mL (Bacillus cereus): 6 mm

Cc1ccc(-n2c(CSc3nnc(-c4ccncc4)n3-c3ccccc3)nn(CN3CCN(C)CC3)c2=S)cc1
inhibition zone (IZ) (Candida tropicalis): inactive | inhibition zone (IZ) (Candida albicans): inactive | inhibition zone (IZ) [1]: inactive | inhibition zone (IZ) (Escherichia coli): inactive | inhibition zone (IZ) (Pseudomonas aeruginosa): inactive | inhibition zone (IZ) (Staphylococcus aureus): inactive | inhibition zone (IZ) (Enterococcus faecalis): inactive | inhibition zone (IZ) (Bacillus cereus): inactive

Cc1ccc(Nc2nnc(CSc3nnc(-c4ccncc4)n3-c3ccccc3)s2)cc1
inhibition zone (IZ) (Candida tropicalis): inactive | inhibition zone (IZ) (Candida albicans): inactive | zone of inhibition at 10000 µg/mL [1]: 22 mm | zone of inhibition at 10000 µg/mL (Escherichia coli): 31 mm | zone of inhibition at 10000 µg/mL (Pseudomonas aeruginosa): 35 mm | zone of inhibition at 10000 µg/mL (Staphylococcus aureus): 25 mm | zone of inhibition at 10000 µg/mL (Enterococcus faecalis): 20 mm | zone of inhibition at 10000 µg/mL (Bacillus cereus): 20 mm

O=C(CSc1nnc(-c2ccncc2)n1-c1ccccc1)N/N=C/c1ccc(F)cc1
inhibition zone (IZ) (Candida tropicalis): inactive | inhibition zone (IZ) (Candida albicans): inactive | zone of inhibition at 10000 µg/mL [1]: 25 mm | zone of inhibition at 10000 µg/mL (Escherichia coli): 30 mm | zone of inhibition at 10000 µg/mL (Pseudomonas aeruginosa): 38 mm | zone of inhibition at 10000 µg/mL (Staphylococcus aureus): 30 mm | zone of inhibition at 10000 µg/mL (Enterococcus faecalis): 30 mm | zone of inhibition at 10000 µg/mL (Bacillus cereus): 23 mm

CC(C)CSc1nnc(-c2ccncc2)n1-c1ccccc1
zone of inhibition at 10000 µg/mL (Candida tropicalis): 8 mm | zone of inhibition at 10000 µg/mL (Candida albicans): 8 mm | zone of inhibition at 10000 µg/mL [1]: 30 mm | zone of inhibition at 10000 µg/mL (Escherichia coli): 25 mm | zone of inhibition at 10000 µg/mL (Pseudomonas aeruginosa): 30 mm | zone of inhibition at 10000 µg/mL (Staphylococcus aureus): 25 mm | zone of inhibition at 10000 µg/mL (Enterococcus faecalis): 30 mm | zone of inhibition at 10000 µg/mL (Bacillus cereus): 30 mm

S=c1oc(CSc2nnc(-c3ccncc3)n2-c2ccccc2)nn1CNCCN1CCOCC1
inhibition zone (IZ) (Candida tropicalis): inactive | inhibition zone (IZ) (Candida albicans): inactive | inhibition zone (IZ) [1]: inactive | zone of inhibition at 10000 µg/mL (Escherichia coli): 6 mm | inhibition zone (IZ) (Pseudomonas aeruginosa): inactive | inhibition zone (IZ) (Staphylococcus aureus): inactive | inhibition zone (IZ) (Enterococcus faecalis): inactive | inhibition zone (IZ) (Bacillus cereus): inactive

NNC(=O)CSc1nnc(-c2ccncc2)n1-c1ccccc1
inhibition zone (IZ) (Candida tropicalis): inactive | inhibition zone (IZ) (Candida albicans): inactive | inhibition zone (IZ) [1]: inactive | inhibition zone (IZ) (Escherichia coli): inactive | inhibition zone (IZ) (Pseudomonas aeruginosa): inactive | inhibition zone (IZ) (Staphylococcus aureus): inactive | inhibition zone (IZ) (Enterococcus faecalis): inactive | inhibition zone (IZ) (Bacillus cereus): inactive

O=C(CSc1nnc(-c2ccncc2)n1-c1ccccc1)N/N=C/c1ccncc1
inhibition zone (IZ) (Candida tropicalis): inactive | inhibition zone (IZ) (Candida albicans): inactive | inhibition zone (IZ) [1]: inactive | inhibition zone (IZ) (Escherichia coli): inactive | inhibition zone (IZ) (Pseudomonas aeruginosa): inactive | inhibition zone (IZ) (Staphylococcus aureus): inactive | inhibition zone (IZ) (Enterococcus faecalis): inactive | inhibition zone (IZ) (Bacillus cereus): inactive

Cc1ccc(N(C)c2nnc(CSc3nnc(-c4ccncc4)n3-c3ccccc3)s2)cc1
inhibition zone (IZ) (Candida tropicalis): inactive | inhibition zone (IZ) (Candida albicans): inactive | zone of inhibition at 10000 µg/mL [1]: 16 mm | zone of inhibition at 10000 µg/mL (Escherichia coli): 28 mm | zone of inhibition at 10000 µg/mL (Pseudomonas aeruginosa): 15 mm | zone of inhibition at 10000 µg/mL (Staphylococcus aureus): 22 mm | zone of inhibition at 10000 µg/mL (Enterococcus faecalis): 7 mm | zone of inhibition at 10000 µg/mL (Bacillus cereus): 17 mm

O=C(CSc1nnc(-c2ccncc2)n1-c1ccccc1)N/N=C/c1ccccc1O
inhibition zone (IZ) (Candida tropicalis): inactive | inhibition zone (IZ) (Candida albicans): inactive | zone of inhibition at 10000 µg/mL [1]: 30 mm | zone of inhibition at 10000 µg/mL (Escherichia coli): 30 mm | zone of inhibition at 10000 µg/mL (Pseudomonas aeruginosa): 30 mm | zone of inhibition at 10000 µg/mL (Staphylococcus aureus): 25 mm | zone of inhibition at 10000 µg/mL (Enterococcus faecalis): 30 mm | zone of inhibition at 10000 µg/mL (Bacillus cereus): 25 mm

CCOC(=O)CSc1nnc(-c2ccncc2)n1-c1ccccc1
zone of inhibition at 10000 µg/mL (Candida tropicalis): 13 mm | zone of inhibition at 10000 µg/mL (Candida albicans): 13 mm | inhibition zone (IZ) [1]: inactive | inhibition zone (IZ) (Escherichia coli): inactive | inhibition zone (IZ) (Pseudomonas aeruginosa): inactive | inhibition zone (IZ) (Staphylococcus aureus): inactive | inhibition zone (IZ) (Enterococcus faecalis): inactive | inhibition zone (IZ) (Bacillus cereus): inactive

S=c1n(CN2CCN(Cn3nc(-c4ccncc4)n(-c4ccccc4)c3=S)CC2)nc(-c2ccncc2)n1-c1ccccc1
inhibition zone (IZ) (Candida tropicalis): inactive | inhibition zone (IZ) (Candida albicans): inactive | inhibition zone (IZ) [1]: inactive | inhibition zone (IZ) (Escherichia coli): inactive | inhibition zone (IZ) (Pseudomonas aeruginosa): inactive | inhibition zone (IZ) (Staphylococcus aureus): inactive | inhibition zone (IZ) (Enterococcus faecalis): inactive | inhibition zone (IZ) (Bacillus cereus): inactive

CSc1nnc(-c2ccncc2)n1-c1ccccc1
zone of inhibition at 10000 µg/mL (Candida tropicalis): 9 mm | zone of inhibition at 10000 µg/mL (Candida albicans): 9 mm | zone of inhibition at 10000 µg/mL [1]: 30 mm | zone of inhibition at 10000 µg/mL (Escherichia coli): 30 mm | zone of inhibition at 10000 µg/mL (Pseudomonas aeruginosa): 30 mm | zone of inhibition at 10000 µg/mL (Staphylococcus aureus): 25 mm | zone of inhibition at 10000 µg/mL (Enterococcus faecalis): 30 mm | zone of inhibition at 10000 µg/mL (Bacillus cereus): 30 mm

O=C(CSc1nnc(-c2ccncc2)n1-c1ccccc1)N/N=C/c1c(Cl)cccc1Cl
inhibition zone (IZ) (Candida tropicalis): inactive | inhibition zone (IZ) (Candida albicans): inactive | inhibition zone (IZ) [1]: inactive | inhibition zone (IZ) (Escherichia coli): inactive | inhibition zone (IZ) (Pseudomonas aeruginosa): inactive | inhibition zone (IZ) (Staphylococcus aureus): inactive | inhibition zone (IZ) (Enterococcus faecalis): inactive | inhibition zone (IZ) (Bacillus cereus): inactive

Cc1ccc(NC(=S)NNC(=O)CSc2nnc(-c3ccncc3)n2-c2ccccc2)cc1
zone of inhibition at 10000 µg/mL (Candida tropicalis): 7 mm | zone of inhibition at 10000 µg/mL (Candida albicans): 7 mm | inhibition zone (IZ) [1]: inactive | inhibition zone (IZ) (Escherichia coli): inactive | inhibition zone (IZ) (Pseudomonas aeruginosa): inactive | inhibition zone (IZ) (Staphylococcus aureus): inactive | inhibition zone (IZ) (Enterococcus faecalis): inactive | inhibition zone (IZ) (Bacillus cereus): inactive
